Data published in PubChem BioAssay.
The source made the active and inactive calls.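 Rule for the calls, unless noted: active = NADPH fluorescence slope more negative than the mean of all samples by about 3 SD, 99.7% confidence; inactive = the rest.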

Key:
[1] = inhibitors of TNFa-induced NFkB p65 translocation, primary screen, imaging, HUVEC, MLSMR starter and 10KST1 sets (AID 438;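 active = inhibition above 20% together with a positive visual image hit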;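 note: compound added about 3h40 before a 20 min TNFalpha stimulation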;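 for inhibition: signal is the nuclear over cytoplasmic p65 intensity ratio per well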); settings: HUVEC TNFa-induced p65 nuclear translocation; cell count: measured here: nuclei count (cytotoxicity indicator), at 2.08 µM; inhibition: at 2 µM, stronger effect = higher value, 0% TNFa-plus-vehicle, 100% no-TNFa wells
[2] = reduction of polyQ htt aggregates in cells – imaging, exon1htt(103Q)mCFP cells, high-content imaging, primary screen (AID 483;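 active = visual image review flags a hit and inhibition of aggregation exceeds 20%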;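 note: compound exposure lasted 3 days before fixation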;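 for nuclei count: percent of the per-plate median nuclei count of sample wells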); settings: exon1htt(103Q)mCFP cell line, aggregate imaging, at 2 µM; inhibition of aggregation: stronger effect = higher value; nuclei count: measured here: cell count, toxicity
[3] = endothelial E-selectin expression blockers – imaging, HUVEC, immunofluorescence, MLSMR starter and 10KST1 sets, primary screen (AID 487;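 active = visually confirmed hit in the image check and inhibition above 20%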;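 for inhibition: signal is fraction of cell area covered by stained E-selectin grains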;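 for nuclei count: 100% = median nuclei count of all wells on the same plate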); settings: HUVEC TNFalpha-induced E-selectin immunofluorescence imaging, at 2 µM; inhibition: stronger effect = higher value; nuclei count: measured here: cell number, toxicity
[4] = target: Voltage-gated potassium channel subunit beta-2 (Rattus norvegicus) (UniProt P62483); assay: inhibitors of rat Kvbeta2 reductase activity – biochemical, NADPH fluorescence, primary screen (AID 622;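 active = fluorescence slope higher than the sample average by over 3 SD, cut at about -0.22 in these data, passing the limit was not always enough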;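 note: slope of raw intensity against log time taken from 70 to 1610 s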); settings: recombinant KvBeta, 4-cyanobenzaldehyde reduction, at 10 µM, stronger effect = higher value
[5] = target: Voltage-gated potassium channel subunit beta-2 (Rattus norvegicus) (UniProt P62483); assay: enhancers of rat Kvbeta2 NADPH turnover – biochemical, NADPH fluorescence, primary screen (AID 623); settings: Recombinant KvBeta, NADPH fluorescence decrease slope, 10 min; at 10 µM; stronger effect = lower value;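 note: fluorescence intensity change per second fitted from 20 to 320 s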
[6] = target: Muscarinic acetylcholine receptor M4 (Homo sapiens) (UniProt P08173); assay: M4-linked GIRK flux change, two-sided – cell-based, HEK293 M4/GIRK, thallium flux, BTC-AM, M4 allosteric agonist project, primary screen (AID 625;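 active = fluorescence slope after compound addition differing from the mean of all tested samples at 99.7% confidence, mostly higher but some lower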;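 note: thallium influx through GIRK channels coupled to M4 in HEK293 cells with BTC-AM dye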); settings: at 10 µM, actives lie on both sides
How it was run: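 Material: M4/GIRK1/GIRK2 stable HEK293 cell line. Medium: pH 7.3 thallium assay buffer. Dosing: single compound concentration, 10 µM final. Schedule: 1 h dye loading, 2 min kinetic read. Measured by: kinetic fluorescence with BTC-AM dye. Read-out: post-addition slope, 15–24 s, of baseline-normalized fluorescence. Benchmarks: carbachol and DMSO controls.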

[7] = blockers of RIG-like receptor reporter activation – cell-based, Sendai virus stimulus, luciferase, 10K MLSCN set, TLR/RLR signaling modifier project, primary screen (AID 602276;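 active = inhibition at or above 50% at 10 µM; inactive = inhibition below 50%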;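 note: firefly luciferase from ISG56 promoter only with Renilla not read in this screen; 0% = Sendai virus plus DMSO and 100% = medium plus DMSO without virus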); settings: HEK293 RL24 IRF3 luciferase reporter, at 10 µM, stronger effect = higher value
[8] = TLR3 IRF3 reporter activation blockers – cell-based, poly I:C stimulus, luciferase, 10K MLSCN set, primary screen (AID 602277;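 active = inhibition of the reporter signal at or above 50%; inactive = inhibition below 50%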); settings: HEK293-TLR3 RL24 IRF3 luciferase reporter, at 10 µM, stronger effect = higher value

Muscarinic acetylcholine receptor M4 (Homo sapiens), sequence (P08173 whole entry, looked up): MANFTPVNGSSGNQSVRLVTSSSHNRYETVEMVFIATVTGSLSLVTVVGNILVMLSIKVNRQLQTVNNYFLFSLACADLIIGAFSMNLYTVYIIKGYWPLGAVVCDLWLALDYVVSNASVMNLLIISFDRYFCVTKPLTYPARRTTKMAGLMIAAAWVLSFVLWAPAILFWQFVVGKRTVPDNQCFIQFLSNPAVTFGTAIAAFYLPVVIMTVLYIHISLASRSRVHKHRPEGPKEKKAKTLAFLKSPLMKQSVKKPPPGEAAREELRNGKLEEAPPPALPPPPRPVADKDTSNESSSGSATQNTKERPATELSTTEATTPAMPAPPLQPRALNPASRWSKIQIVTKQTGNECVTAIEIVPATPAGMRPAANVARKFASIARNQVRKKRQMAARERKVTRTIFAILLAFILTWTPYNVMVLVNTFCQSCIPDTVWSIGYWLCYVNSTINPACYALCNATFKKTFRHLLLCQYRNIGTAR
Voltage-gated potassium channel subunit beta-2 (Rattus norvegicus), sequence (P62483 whole entry, looked up): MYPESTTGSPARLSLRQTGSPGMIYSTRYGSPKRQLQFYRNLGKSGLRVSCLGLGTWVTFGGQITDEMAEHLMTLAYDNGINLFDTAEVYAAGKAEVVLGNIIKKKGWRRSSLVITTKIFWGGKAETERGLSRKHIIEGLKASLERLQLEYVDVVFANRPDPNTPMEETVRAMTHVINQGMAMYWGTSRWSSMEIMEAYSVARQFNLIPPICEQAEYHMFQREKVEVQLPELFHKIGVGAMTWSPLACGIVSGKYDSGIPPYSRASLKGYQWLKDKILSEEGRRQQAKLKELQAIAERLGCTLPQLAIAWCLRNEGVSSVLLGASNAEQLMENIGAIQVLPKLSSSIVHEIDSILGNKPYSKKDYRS

Row | Compound | cell count [1] | inhibition [1] | inhibition of aggregation [2] | nuclei count [2] | inhibition [3] | nuclei count [3] | fluorescence slope [4] | NADPH fluorescence slope [5] | fluorescence slope [6] | inhibition [7] | inhibition [8]
1 | Nc1ncnc2nc(SCCN3CCCCC3)[nH]c12 | 189 | -0.7% (inactive) | 5% (inactive) | 90.8% | -0.1% (inactive) | 92.4% | -0.545 (inactive) | -3.4e-05 (inactive) | 0.00574 (inactive) | 17.8% (inactive) | 10.9% (inactive)
2 | Cc1ccc(C2N(c3ccc(Cl)c(Cl)c3)C(=O)C3CCCN32)o1 (stereo not drawn) | 495 | -1.5% (inactive) | 7.9% (inactive) | 98.2% | -11.2% (inactive) | 97% | -0.561 (inactive) | -2e-05 (inactive) | 0.0047 (inactive) | 16.9% (inactive) | 18.1% (inactive)
3 | Cc1cc(NC(=O)c2cnn3cccnc23)no1 | 467 | 0.3% (inactive) | 3.3% (inactive) | 104% | -33.8% (inactive) | 119% | -0.613 (inactive) | -4.3e-05 (inactive) | 0.00996 (inactive) | -57.6% (inactive) | -124% (inactive)
4 | CCSc1nnc(NC(=O)c2cc(C)oc2C)s1 | 352 | -1.4% (inactive) | 5.7% (inactive) | 98.6% | 5.1% (inactive) | 56.1% | -0.451 (inactive) | -4.1e-07 (inactive) | 0.00476 (inactive) | -35.9% (inactive) | -83.6% (inactive)
5 | N#Cc1cnc(SCC(=O)Nc2ccccc2C(F)(F)F)nc1N | 743 | 2.2% (inactive) | 15.1% (inactive) | 102% | -205% (inactive) | 121% | -0.371 (inactive) | 5.4e-05 (inactive) | 0.00496 (inactive) | 14% (inactive) | 22.7% (inactive)
6 | COCc1[nH]nc2c1C(C1C=CCCC1)C(C#N)=C(N)O2 (stereo not drawn) | 463 | 5.7% (inactive) | -1.8% (inactive) | 110% | -76.2% (inactive) | 120% | -0.464 (inactive) | -6.2e-05 (inactive) | 0.00521 (inactive) | 16.7% (inactive) | 31.6% (inactive)
7 | O=C(c1ccc(Cl)cc1)N(Cc1cccs1)C1CCS(=O)(=O)C1 (stereo not drawn) | 376 | 0.4% (inactive) | -20.1% (inactive) | 110% | -33.8% (inactive) | 112% | -0.555 (inactive) | -9.2e-05 (inactive) | 0.00385 (inactive) | -5.62% (inactive) | -0.322% (inactive)
8 | COc1ccc(NC(=O)Nc2cc(C)ccc2OC)cc1 | 217 | 8.3% (inactive) | -1.8% (inactive) | 98.6% | -133% (inactive) | 120% | -0.422 (inactive) | -0.00041 (inactive) | 0.00547 (inactive) | -39.1% (inactive) | -80.2% (inactive)
9 | COc1cccc(CNC(=O)CCn2c(=O)oc3ccccc32)c1 | 277 | -11.3% (inactive) | 21.1% (inactive) | 8.9% | -28.3% (inactive) | 104% | -0.551 (inactive) | 5e-05 (inactive) | 0.0058 (inactive) | 14.4% (inactive) | 20.5% (inactive)
10 | COCCn1c(-c2ccc(OC)c(OC)c2)nc2ccccc21 | 247 | -1.1% (inactive) | 28.5% (inactive) | 85.8% | 16.7% (inactive) | 77.6% | -0.536 (inactive) | -3.2e-05 (inactive) | 0.00485 (inactive) | -2.29% (inactive) | 11% (inactive)
11 | COc1ccc(CCNC(=O)c2nc3ncccn3n2)cc1OC | 643 | -2.3% (inactive) | 13.7% (inactive) | 82.2% | -12.1% (inactive) | 100% | -0.447 (inactive) | -4.3e-05 (inactive) | 0.00528 (inactive) | 18.2% (inactive) | 18.1% (inactive)
12 | CCCn1c(NCc2ccc3c(c2)OCO3)nc2ccccc21 | 650 | -6.8% (inactive) | 2.4% (inactive) | 97.6% | 32% (inactive) | 93.5% | -0.537 (inactive) | -5.7e-05 (inactive) | 0.00348 (inactive) | -9.91% (inactive) | -7.89% (inactive)
13 | O=C(CSc1nnc2scc(-c3ccccc3)n12)N1CCN(Cc2ccccc2)CC1 | 703 | -24.5% (inactive) | 6.5% (inactive) | 110% | 19.1% (inactive) | 91.4% | -0.5 (inactive) | 2.7e-06 (inactive) | 0.00675 (inactive) | 6.37% (inactive) | 7.98% (inactive)
14 | Cn1c(=O)[nH]c(=O)c2c1nc(N1CCNCC1)n2Cc1cccc2ccccc12 | 387 | 1.1% (inactive) | 13.1% (inactive) | 99.6% | -83.1% (inactive) | 106% | -0.59 (inactive) | -5.5e-05 (inactive) | 0.00615 (inactive) | 13.2% (inactive) | 28.8% (inactive)
15 | COc1ccccc1C(=O)Nc1ccc(S(=O)(=O)N2CCOCC2)cc1 | 353 | -6% (inactive) | 21.1% (inactive) | 61.9% | -85.7% (inactive) | 105% | -0.571 (inactive) | -5.6e-05 (inactive) | 0.00422 (inactive) | 10.8% (inactive) | 0.189% (inactive)
16 | Cc1ccc(-c2nnn(CC(=O)N(CC(=O)NCC3CCCO3)c3ccccc3)n2)o1 (stereo not drawn) | 618 | -3.6% (inactive) | -12.2% (inactive) | 85.7% | -161% (inactive) | 106% | -0.584 (inactive) | -1.6e-05 (inactive) | 0.00876 (inactive) | 1.41% (inactive) | 5.51% (inactive)
17 | CCOC(=O)Cc1nnc(NC(=O)CSc2nnc3c4ccccc4n(C(C)C)c3n2)s1 | 359 | -7.7% (inactive) | -10.9% (inactive) | 94.3% | -158% (inactive) | 90.2% | -0.554 (inactive) | -3.3e-05 (inactive) | 0.00407 (inactive) | 18% (inactive) | 25.8% (inactive)
18 | CN(Cc1cccs1)c1ncnc2sccc12 | 549 | -11.6% (inactive) | -28.3% (inactive) | 101% | -38.6% (inactive) | 147% | -0.456 (inactive) | 2.8e-05 (inactive) | 0.00479 (inactive) | 7.29% (inactive) | -37.9% (inactive)
19 | COc1ccc(OC)c(CNC(=O)CCN2C(=O)COc3ccccc32)c1 | 663 | 14.4% (inactive) | 21.7% (inactive) | 64% | -29.9% (inactive) | 110% | -0.479 (inactive) | -6e-05 (inactive) | 0.00555 (inactive) | -19.9% (inactive) | -11.1% (inactive)
20 | COc1ccccc1N1CCN(CCCNC(=O)Nc2ccccc2)CC1 | 377 | 8.7% (inactive) | 8.2% (inactive) | 96.1% | -129% (inactive) | 106% | -0.449 (inactive) | 1.8e-05 (inactive) | 0.00541 (inactive) | 15.3% (inactive) | 23.9% (inactive)
21 | Nc1nonc1-c1noc(CCCCCN2C(=O)c3ccccc3C2=O)n1 | 221 | 6.9% (inactive) | -10.5% (inactive) | 91% | 9.5% (inactive) | 88% | -0.522 (inactive) | -2.2e-05 (inactive) | 0.00407 (inactive) | -4.73% (inactive) | -15.6% (inactive)
22 | CCN(CC(=O)NC(=O)NCc1ccco1)Cc1nc2ccccc2c(=O)[nH]1 | 407 | -20.9% (inactive) | -36.6% (inactive) | 97.9% | 63.7% (active) | 68.4% | -0.561 (inactive) | -5.5e-05 (inactive) | 0.0066 (inactive) | 15.7% (inactive) | 15% (inactive)
23 | CCc1ccc(NS(=O)(=O)c2ccc3[nH]cc(C(=O)N4CCCCC4)c(=O)c3c2)cc1 | 672 | 13.7% (inactive) | 14.2% (inactive) | 86% | 2.5% (inactive) | 81.2% | -0.562 (inactive) | -5.7e-05 (inactive) | 0.00784 (inactive) | 20.2% (inactive) | 24.4% (inactive)
24 | Cc1ccsc1C1C2=C(CCCC2=O)Nc2ncnn21 (stereo not drawn) | 266 | -3.8% (inactive) | 15.5% (inactive) | 86.7% | -2.9% (inactive) | 101% | -0.523 (inactive) | -0.000154 (inactive) | 0.00358 (inactive) | 12.8% (inactive) | 16.1% (inactive)
25 | C=CCSc1ncccc1C(=O)O | 709 | 6.9% (inactive) | -8.1% (inactive) | 108% | -36.4% (inactive) | 111% | -0.556 (inactive) | -6.2e-05 (inactive) | 0.00662 (inactive) | -12.7% (inactive) | -3.04% (inactive)
26 | C=CCNC(=O)CNS(=O)(=O)c1ccc(F)cc1 | 443 | -2.6% (inactive) | 11.8% (inactive) | 73.9% | 36.9% (inactive) | 88% | -0.592 (inactive) | 1e-05 (inactive) | 0.00626 (inactive) | 19.3% (inactive) | 45.8% (inactive)
27 | O=C(NCc1ccco1)Nc1ccc2nsnc2c1 | 683 | -6.1% (inactive) | -22.1% (inactive) | 113% | -138% (inactive) | 119% | -0.445 (inactive) | -2.6e-05 (inactive) | 0.00612 (inactive) | -31.4% (inactive) | -83.7% (inactive)
28 | Cc1ncoc1C(=O)Nc1ccccc1C(N)=O | 408 | 3.5% (inactive) | 11.4% (inactive) | 102% | -2.5% (inactive) | 108% | -0.243 (inactive) | -1.8e-07 (inactive) | 0.00516 (inactive) | 1.59% (inactive) | -3.92% (inactive)
